Drawing on ChEMBL document CHEMBL1154946, “Synthetic atpenin analogs: Potent mitochondrial inhibitors of mammalian and fungal succinate-ubiquinone oxidoreductase” (Bioorg Med Chem Lett, 2010), this text covers IC50 and Activity for 28 compounds.

Active and inactive are the calls of the source. The calls are words filed in the database; no cut-off is given here. Where only a bound is given, the exact number is not on record here.

Test [1] is described as follows: Inhibition of Septoria nodorum sub-mitochondrial membrane SQR assessed as ubiquinol-dependent reduction of DCIP after 10 mins by spectrophotometry. Further details: species or system Parastagonospora nodorum. The method, boiled down: (§1)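 Complex II (SQR) activity in sub-mitochondrial membranes from bovine heart or Septoria nodorum, run in plate format. 20 mM succinate serves as electron donor, with decyl ubiquinone as acceptor and DCIP as terminal dye acceptor. The reaction is started by adding succinate and runs 10 min. Read-out is spectrophotometric, giving IC50.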

Test [2] in a line: Inhibition of bovine heart sub-mitochondrial membrane SQR assessed as ubiquinol-dependent reduction of DCIP after 10 mins by spectrophotometry. Details: species or system Bos taurus. The method, boiled down:
as §1

The test system of test [3] is Parastagonospora nodorum. The test can be described thus: Antifungal activity against Septoria nodorum at 200 ppm by whole plant assay. The test is classed as functional, organism-based.
For test [4], the system named is Parastagonospora nodorum. Kind of test: Antifungal activity against Septoria nodorum at 200 ppm. The test is classed as functional, organism-based.

A word on the IC50: it is the concentration at which inhibition is half-maximal. On to `O=C(Nc1ccccc1-c1ccc(Cl)cc1)c1cccnc1Cl` [BOSCALID], for which the IC50 in test [1] was found to be 245 nM; in test [2], 1790 nM.
Regarding `COc1ccc(C(=O)c2c[nH]c(OC)c(OC)c2=O)cc1`, the IC50 in test [1] and in test [2] was above 30000 nM in each case. Also, the result in the test on Parastagonospora nodorum [3] and with Parastagonospora nodorum [4] was inactive.
Take `COc1[nH]c(=O)c(C(=O)[C@@H](C)C[C@H](C)[C@@H](Cl)CCl)c(O)c1OC` [ATPENIN A5]: the figures for the 50% inhibitory concentration (IC50) in test [1] and in test [2] were 11 nM and 4 nM, respectively.
Regarding `COc1[nH]cc(C(=O)c2ccc3ccccc3c2)c(=O)c1OC`, the half-inhibitory concentration (IC50) came to 20700 nM in test [1] and 12800 nM in test [2]. For the same compound, the outcome in the test on Parastagonospora nodorum [3] and with Parastagonospora nodorum [4] was inactive.
For `COc1[nH]cc(C(=O)c2ccccc2Cl)c(=O)c1OC`, the IC50 in test [1] and in test [2] was above 30000 nM in each case. Moreover, the result in the test with Parastagonospora nodorum [3] and in the test on Parastagonospora nodorum [4] was inactive.
For the compound `CCC(C)C(=O)c1c[nH]c(OC)c(OC)c1=O` (stereo not drawn), the IC50 in test [1] and in test [2] was above 30000 nM each time. Further, the result with Parastagonospora nodorum [3] and in the test with Parastagonospora nodorum [4] was inactive.
As for `COc1[nH]cc(C(=O)c2cccc(Oc3ccccc3)c2)c(=O)c1OC`, the half-inhibitory concentration (IC50) amounted to 2980 nM in test [1] and 454 nM in test [2]. Also, the result in the test with Parastagonospora nodorum [3] and with Parastagonospora nodorum [4] was inactive.
With `COc1[nH]c(Br)c(C(=O)c2ccc(Cl)cc2)c(=O)c1OC`, the IC50 in test [1] is 1940 nM; in test [2] it was 1270 nM. For the same compound, the result in the test on Parastagonospora nodorum [3] and with Parastagonospora nodorum [4] was inactive.
For `COc1nc(O)c(C(=O)C(C)c2ccccc2)c(O)c1OC` (stereo not drawn), the IC50 in test [1] was 299 nM; in test [2] it was 8 nM. Besides, the result in the test on Parastagonospora nodorum [3] and in the test on Parastagonospora nodorum [4] was inactive.
As to `COc1nc(O)c(C(=O)c2cccc(Oc3ccccc3)c2)c(O)c1OC`, the results for the IC50 in test [1] and in test [2] were 2330 nM and 112 nM, respectively. The result in the test with Parastagonospora nodorum [3] and in the test on Parastagonospora nodorum [4] was inactive.
Regarding `COc1nc(O)c(C(=O)C(c2ccccc2)c2ccccc2)c(O)c1OC`, the IC50 is above 30000 nM in test [1] and 630 nM in test [2]. The result in the test with Parastagonospora nodorum [3] and with Parastagonospora nodorum [4] was inactive.
As for `CCCCC(C)C(=O)c1c(O)nc(OC)c(OC)c1O` (stereo not drawn), the half-maximal inhibitory concentration (IC50) in test [1] was 122 nM; in test [2] it was 20 nM. The result in the test with Parastagonospora nodorum [3] and in the test on Parastagonospora nodorum [4] was inactive.
For the compound `COc1[nH]cc(C(=O)c2ccc(Cl)cc2)c(=O)c1OC`, the IC50 was determined as 26700 nM in test [1] and 3400 nM in test [2]. In addition, the result in the test with Parastagonospora nodorum [3] and in the test with Parastagonospora nodorum [4] was inactive.
As for `CCCCCCCCCC(C)C(=O)c1c(O)nc(OC)c(OC)c1O` (stereo not drawn), the concentration for half-maximal inhibition (IC50) is 4 nM in test [1] and 3 nM in test [2]. The result with Parastagonospora nodorum [3] and in the test on Parastagonospora nodorum [4] was inactive.
With `COc1nc(O)c(C(=O)C(C)Cc2ccc(C(C)(C)C)cc2)c(O)c1OC` (stereo not drawn), the half-maximal inhibitory concentration (IC50) is 24 nM in test [1] and 8 nM in test [2]. In addition, the result with Parastagonospora nodorum [3] and in the test with Parastagonospora nodorum [4] was inactive.
`COc1[nH]c(OC)c(C(=O)c2ccc(Cl)cc2)c(=O)c1OC`: the half-inhibitory concentration (IC50) in test [1] and in test [2] was above 30000 nM each time. Also, the outcome with Parastagonospora nodorum [3] and in the test with Parastagonospora nodorum [4] was inactive.
For the compound `COc1[nH]cc(C(=O)c2cccc(Cl)c2)c(=O)c1OC`, the concentration for half-maximal inhibition (IC50) in test [1] was above 30000 nM; in test [2] it was 6560 nM. The outcome with Parastagonospora nodorum [3] and in the test with Parastagonospora nodorum [4] was inactive.
Take `COc1nc(OC(C)=O)c(C(=O)c2ccc(Cl)cc2)c(OC(C)=O)c1OC`: the IC50 in test [1] and in test [2] was above 30000 nM throughout. The result with Parastagonospora nodorum [3] and in the test on Parastagonospora nodorum [4] was inactive.
For `COc1nc(O)c(C(=O)C(C)CCC=C(C)C)c(O)c1OC` (stereo not drawn), the values for the IC50 in test [1] and in test [2] were 51 nM and 5 nM, respectively. In addition, the outcome in the test on Parastagonospora nodorum [3] and in the test on Parastagonospora nodorum [4] was inactive.
On to `CCC(C)C(=O)c1c(O)nc(OC)c(OC)c1O` (stereo not drawn), for which the IC50 in test [1] turned out to be 2580 nM; in test [2] it was 96 nM. Further, the outcome with Parastagonospora nodorum [3] and in the test on Parastagonospora nodorum [4] was inactive.
For `CCCCC(CC)C(=O)c1c(O)nc(OC)c(OC)c1O` (stereo not drawn), the results for the concentration for half-maximal inhibition (IC50) in test [1] and in test [2] were 234 nM and 125 nM, respectively. For the same compound, the result in the test with Parastagonospora nodorum [3] and in the test with Parastagonospora nodorum [4] was inactive.
Consider `COc1[nH]cc(C(=O)c2ccc(Oc3ccccc3)cc2)c(=O)c1OC`, for which the IC50 was determined as 4080 nM in test [1] and 492 nM in test [2]. Also, the outcome in the test with Parastagonospora nodorum [3] and in the test with Parastagonospora nodorum [4] was inactive.
For `COc1nc(O)c(C(=O)c2ccc(Cl)cc2)c(O)c1OC`, the 50% inhibitory concentration (IC50) in test [1] was above 30000 nM; in test [2], 326 nM. Also, the result in the test on Parastagonospora nodorum [3] and in the test with Parastagonospora nodorum [4] was inactive.
In the case of `COc1[nH]cc(C(=O)c2ccc(-c3ccccc3)cc2)c(=O)c1OC`, the results for the half-maximal inhibitory concentration (IC50) in test [1] and in test [2] were 2750 nM and 795 nM, respectively. Moreover, the outcome with Parastagonospora nodorum [3] and in the test with Parastagonospora nodorum [4] was inactive.
Consider `COc1[nH]c(C)c(C(=O)c2ccc(Cl)cc2)c(=O)c1OC`, for which the IC50 in test [1] stood at 14000 nM; in test [2] it was 13800 nM. Further, the result in the test on Parastagonospora nodorum [3] and in the test on Parastagonospora nodorum [4] was inactive.
Turning to `COc1[nH]cc(C(=O)c2ccccc2Oc2ccccc2)c(=O)c1OC`, the 50% inhibitory concentration (IC50) in test [1] and in test [2] was above 30000 nM each time. In addition, the result in the test on Parastagonospora nodorum [3] and in the test with Parastagonospora nodorum [4] was inactive.
As for `COc1nc(O)c(C(=O)C2CCCCC2)c(O)c1OC`, the half-inhibitory concentration (IC50) in test [1] was found to be 1780 nM; in test [2], 127 nM. The outcome in the test with Parastagonospora nodorum [3] and in the test on Parastagonospora nodorum [4] was inactive.
As to `COc1nc(OS(C)(=O)=O)c(C(=O)c2ccc(Cl)cc2)c(OS(C)(=O)=O)c1OC`, the concentration for half-maximal inhibition (IC50) in test [1] and in test [2] was above 30000 nM throughout. Moreover, the outcome in the test with Parastagonospora nodorum [3] and with Parastagonospora nodorum [4] was inactive.
